According to ChEMBL document CHEMBL1122734, “A novel peptide delivery system involving peptidase activated prodrugs as antimicrobial agents. Synthesis and biological activity of peptidyl derivatives of 5-fluorouracil” (J Med Chem, 1984):
Converted amounts (≈) assume the structure as drawn.

Assays:
Candida albicans [1] = assay: Compound is evaluated for disk diffusion assay of the activity against Candida albicans B-311 at […]; assay type: functional
Escherichia coli [2] = assay: Compound is evaluated for antagonistic activity against Escherichia coli M2626 at […]; assay type: functional
Candida albicans [3] = assay: Compound is evaluated for minimum inhibitory concentrations against Candida albicans strain B311; assay type: functional
How it was run: (§1)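 Twofold broth dilution in yeast carbon base medium with lysine 200 µg/mL. Final inoculum was approximately 10^4-10^5 cfu/mL, incubated overnight at 37 °C. MIC was taken as the lowest concentration giving complete growth inhibition.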

Candida albicans [4] = assay: Compound is evaluated for disk diffusion assay of the activity against Candida albicans B-311 at 1.5 ug/disk; assay type: functional
How it was run: (§2)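 Cells grown 7 h at 37 °C in trypticase soy broth with shaking at 250 rpm. 1 mL of culture was seeded into 1 L of yeast carbon base agar with lysine 200 µg/mL, and 15 mL was poured per plate. Peptides in water were loaded onto 6.35-mm paper disks. Plates were incubated 24 h at 37 °C and inhibition zones read.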

Escherichia coli [5] = assay: Compound is evaluated for antagonistic activity against Escherichia coli M2626 at 6.0 ug/disk; assay type: functional
How it was run: (§3)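 Disk diffusion on E. coli seeded agar plates. Culture grown in trypticase soy broth for 7 h at 37 °C with shaking at 250 rpm, then 1 mL per litre of agar medium; plates made as for C. albicans but with M-9 medium. Peptide in water absorbed onto 6.35-mm paper disks. Antagonism tested by placing a second disk with noninhibitory di- or tripeptide over the test disk. Plates incubated 24 h at 37 °C; inhibition zones read.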

Candida albicans [6] = assay: Compound is evaluated for disk diffusion assay of the activity against Candida albicans B-311 at 25.0 ug/disk; assay type: functional; how it was run: as §2
Candida albicans [7] = assay: Compound is evaluated for minimum inhibitory concentrations against Candida albicans strain 3153A; assay type: functional; how it was run: as §1
Escherichia coli [8] = assay: 2 mg/disk of dialanine was codisked on the compound and evaluated for antagonistic activity against Escherichia coli M2626,at 1.5 ug/disk; assay type: functional; how it was run: as §3
Escherichia coli [9] = assay: 2 mg/disk of dialanine was codisked on the compound and evaluated for antagonistic activity against Escherichia coli M2626,at 6.0 ug/disk; assay type: functional; how it was run: as §3
Candida albicans [10] = assay: Compound is evaluated for disk diffusion assay of the activity against Candida albicans B-311 at 6.0 ug/disk; assay type: functional; how it was run: as §2
Candida albicans [11] = assay: Compound is evaluated for disk diffusion assay of the activity against Candida albicans B-311 at 3.0 ug/disk; assay type: functional; how it was run: as §2
Escherichia coli [12] = assay: 2 mg/disk of dialanine was codisked on the compound and evaluated for antagonistic activity against Escherichia coli M2626,at 3.0 ug/disk; assay type: functional; how it was run: as §3
Escherichia coli [13] = assay: Compound is evaluated for antagonistic activity against Escherichia coli M2626 at 1.5 ug/disk; assay type: functional; how it was run: as §3
Candida albicans [14] = assay: Compound is evaluated for minimum inhibitory concentrations against Candida albicans strain BC759; assay type: functional; how it was run: as §1
Escherichia coli [15] = assay: Compound is evaluated for antagonistic activity against Escherichia coli M2626 at 3.0 ug/disk; assay type: functional; how it was run: as §3
Escherichia coli [16] = assay: 2 mg/disk of dialanine was codisked on the compound and evaluated for antagonistic activity against Escherichia coli M2626,at […]; assay type: functional
Escherichia coli [17] = assay: Compound is evaluated for antagonistic activity against Escherichia coli M2626 at 25.0 ug/disk; assay type: functional; how it was run: as §3
Homo sapiens [18] = species: Homo sapiens; assay: Stability in human serum at the time of 5 hours, stability was measured by in the form of percent Fluoro uracil; assay type: ADME
How it was run: (§4)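 A 1:1 mixture of the L,L and L,D peptide diastereomers was added as powder to undiluted serum at 0.5 mg/mL and held at 37 °C. Samples were taken at time points, filtered through glass fiber, and analysed by reversed-phase (RP-18) HPLC. Values are the increase in percent free 5-FU.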

Homo sapiens [19] = species: Homo sapiens; assay: Stability in human serum at the time of 24 hours, stability was measured by in the form of percent Fluoro uracil; assay type: ADME; how it was run: as §4
Homo sapiens [20] = species: Homo sapiens; assay: Stability in human serum at the time of 0.5 hours, stability was measured by in the form of percent Fluoro uracil; assay type: ADME; how it was run: as §4
Mus musculus [21] = species: Mus musculus; assay: Stability in mouse serum at the time of 24 hours, stability was measured by in the form of percent Fluoro uracil; assay type: ADME; how it was run: as §4
[22] = Stability in water (H20) at the time of 240 hours, stability was measured by in the form of percent Fluoro uracil; assay type: physicochemical; settings: buffer
How it was run: (§5)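 A 1:1 mixture of the L,L and L,D peptide diastereomers was added at 0.5 mg/mL to distilled water and kept at 23 °C. Samples were taken over time, filtered through glass fiber, and analysed by RP-18 HPLC. Values are the percent free 5-FU formed.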

Homo sapiens [23] = species: Homo sapiens; assay: Stability in human serum at the time of 1.5 hours, stability was measured by in the form of percent Fluoro uracil; assay type: ADME; how it was run: as §4
Mus musculus [24] = species: Mus musculus; assay: Stability in mouse serum at the time of zero(0) hours, stability was measured by in the form of percent Fluoro uracil; assay type: ADME; how it was run: as §4
Homo sapiens [25] = species: Homo sapiens; assay: Stability in human serum at the time of 50 hours, stability was measured by in the form of percent Fluoro uracil; assay type: ADME; how it was run: as §4
Mus musculus [26] = species: Mus musculus; assay: Stability in mouse serum at the time of 2.5 hours, stability was measured by in the form of percent Fluoro uracil; assay type: ADME; how it was run: as §4
Mus musculus [27] = species: Mus musculus; assay: Stability in mouse serum at the time of 5 hours, stability was measured by in the form of percent Fluoro uracil; assay type: ADME; how it was run: as §4
Mus musculus [28] = species: Mus musculus; assay: Stability in mouse serum at the time of 0.5 hours, stability was measured by in the form of percent Fluoro uracil; assay type: ADME; how it was run: as §4
Homo sapiens [29] = species: Homo sapiens; assay: Stability in human serum at the time of zero(0) hours, stability was measured by in the form of percent Fluoro uracil; assay type: ADME; how it was run: as §4
[30] = Stability in water (H20) at the time of zero(0) hours, stability was measured by in the form of percent Fluoro uracil; assay type: physicochemical; settings: buffer; how it was run: as §5
Mus musculus [31] = species: Mus musculus; assay: Stability in mouse serum at the time of 1.5 hours, stability was measured by in the form of percent Fluoro uracil; assay type: ADME; how it was run: as §4
[32] = Candida albicans, read-out: MIC

Row | SMILES | Activity (Candida albicans [1]) | Zone size (Escherichia coli [2]) [mm] | MIC (Candida albicans [3]; [32]) [µg/mL] | Activity (Candida albicans [4]) | Zone size (Escherichia coli [5]) [mm] | Activity (Candida albicans [6]) | MIC (Candida albicans [7]; [32]) [µg/mL] | Zone size (Escherichia coli [8]) [mm] | Zone size (Escherichia coli [9]) [mm] | Activity (Candida albicans [10]) | Activity (Candida albicans [11]) | Zone size (Escherichia coli [12]) [mm] | Zone size (Escherichia coli [13]) [mm] | MIC (Candida albicans [14]; [32]) [µg/mL] | Zone size (Escherichia coli [15]) [mm] | Zone size (Escherichia coli [16]) [mm] | Zone size (Escherichia coli [17]) [mm] | MIC (Candida albicans [3]) [µg/mL] | MIC (Candida albicans [7]) [µg/mL] | MIC (Candida albicans [14]) [µg/mL] | other results
1 | O=c1[nH]cc(F)c(=O)[nH]1 [FLUOROURACIL] | 40 | 41 | 4 (≈ 30.8 µM) | 22 | 40 | 44 | 1 (≈ 7.69 µM) | 33 | 40 | 30 | 30 | 38 | 33 | 1 (≈ 7.69 µM) | 38 | 41 | 46 | – | – | – | –
2 | C[C@H](N)C(=O)N[C@@H](C(=O)O)n1cc(F)c(=O)[nH]c1=O (stereo in doubt; 8a(L,L)) | 26 | – | – | 16 | – | 30 | – | – | – | 22 | 20 | – | – | – | – | – | – | 12.5 (≈ 45.6 µM) | 12.5 (≈ 45.6 µM) | 1.6 (≈ 5.83 µM) | –
3 | C[C@H](N)C(=O)NC(C(=O)O)n1cc(F)c(=O)[nH]c1=O (some centres undefined) | – | 26 | 25 (≈ 91.2 µM) | – | 27 | – | 25 (≈ 91.2 µM) | 0 | 0 | – | – | 0 | 22 | 6.3 (≈ 23 µM) | 25 | 0 | 31 | – | – | – | Serum stability (Homo sapiens [18]): 15; Serum stability (Homo sapiens [19]): 16; Serum stability (Homo sapiens [20]): 3; Serum stability (Mus musculus [21]): 53; Serum stability [22]: 9; Serum stability (Homo sapiens [23]): 7; Serum stability (Mus musculus [24]): 0; Serum stability (Homo sapiens [25]): 25; Serum stability (Mus musculus [26]): 36; Serum stability (Mus musculus [27]): 43; Serum stability (Mus musculus [28]): 12; Serum stability (Homo sapiens [29]): 0; Serum stability [30]: 0; Serum stability (Mus musculus [31]): 27
4 | C[C@H](N)C(=O)N[C@@H](C(=O)O)n1cc(F)c(=O)[nH]c1=O (stereo in doubt; 8b(L,D)) | 0 | – | – | 0 | – | 0 | – | – | – | 0 | 0 | – | – | – | – | – | – | >100 | >100 | >100 | –
